One series relates to HIV-1. To be noted: MT-2 cell culture.
Series [1] is classed as physicochemical. To be noted: reaction at 37°C, gel apparatus up to 55°C. An outline of the steps: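 Stability inferred from a single-turnover incorporation time course using HIV-1 RT (250 nM) and D23/D36 primer/template (50 nM). The test triphosphate (150 μM) and a dTTP reference (100 μM) were run in parallel at 37°C and sampled at 0, 30 s, 5, 10, 30 and 60 min. Products were resolved on denaturing acrylamide gel (apparatus up to 55°C), comparing band mobility.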

For `CC(C)=CCN1Cc2c(OCCOCCOCCOCCOC(=O)CCc3cn([C@H]4C=C[C@@H](CO)O4)c(=O)[nH]c3=O)ccc3[nH]c(=S)n(c23)C[C@@H]1C` [Compound 16a], in the series on HIV-1, the “Antiviral activity in cell culture (in words)” value was “most inhibitory”. As for `Cc1cc(C#CCOCCOCCOCCOCCOCC#Cc2cn([C@H]3C=C[C@@H](COP(=O)(O)OP(=O)(O)OP(=O)(O)O)O3)c(=O)[nH]c2=O)cc(C)c1Oc1ccnc(Nc2ccc(C#N)cc2)n1` [d4TTP-4PEG-TMC], the “Stability (in words)” value in series [1] is listed as “increased compound stability”.

The record behind these values is PMC3580853 (Bioorganic & medicinal chemistry letters, 2012).
